Source: ChEMBL document CHEMBL3425454, “Synthesis, biological evaluation and modeling studies of terphenyl topoisomerase IIα inhibitors as anticancer agents” (Eur J Med Chem, 2015)
pIC50: −log10 of the molar value. Blank lines part the entries; values can stand above or below the molecule they belong to. The source made the active and inactive calls. No cut-off for these calls is given here.

What was measured:
MDA-MB-435 = test: Cytotoxicity against human MDA-MB-435 cells assessed as cell growth inhibition after 72 hrs by MTT assay; format: functional, cell-based; settings: MDA-MB-435, 72 h
In short: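 MDA-MB-435 cells treated in triplicate with a range of concentrations for 72 h at 37°C, 5% CO2. Medium then replaced, MTT (5 mg/mL) added for 4 h, followed by overnight lysis in 10% SDS/5% isobutanol/12 mM HCl. Absorbance read at 590 nm; inhibition computed against control and blank wells. IC50 = concentration giving 50% growth inhibition, mean±SD of three experiments.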

[1] = biological target: T1, Topoisomerase I (Bos taurus) (UniProt Q2HPH0); test: Inhibition of calf thymus topoisomerase-1 assessed as conversion of negatively supercoiled plasmid DNA pBR322 to relaxed DNA at 100 uM after 30 mins by agarose gel electrophoresis
T1 sequence (whole entry): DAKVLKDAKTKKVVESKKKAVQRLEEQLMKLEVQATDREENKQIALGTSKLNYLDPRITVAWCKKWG
In short: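 Relaxation of 0.5 μg supercoiled pBR322 by 1 unit calf thymus TOP1 in 10 mM Tris-HCl pH 7.9, 150 mM NaCl, 0.1% BSA, 1 mM spermidine, 5% glycerol; 30 min at 37 °C. Reaction stopped with sarcosyl/bromophenol blue/glycerol. Products run on 1% agarose in TAE at 5 V/cm for 2 h and stained with ethidium bromide (0.5 μg/mL). Performed at least in duplicate.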

[2] = biological target: DNA topoisomerase 2-alpha (Homo sapiens) (UniProt P11388); test: Inhibition of human recombinant topoisomerase-2 alpha assessed as conversion of negatively supercoiled plasmid DNA pBR322 to relaxed DNA at 100 uM after 30 mins by agarose gel electrophoresis
In short: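 Recombinant human TOP2α (1 unit) incubated with 0.5 μg supercoiled pBR322 in 10 mM Tris-HCl pH 7.9, 50 mM NaCl, 50 mM KCl, 5 mM MgCl2, 1 mM EDTA, 1 mM ATP, BSA; 30 min at 30 °C. Stopped with 7 mM EDTA. Products resolved on 1% agarose in TAE at 5 V/cm for 2 h and stained with ethidium bromide. Performed at least in duplicate.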

[3] = biological target: DNA topoisomerase 2-alpha (Homo sapiens) (UniProt P11388); test: Inhibition of human recombinant topoisomerase-2 alpha-mediated DNA cleavage using circular supercoiled plasmid DNA as substrate
[4] = biological target: DNA topoisomerase 2-alpha (Homo sapiens) (UniProt P11388); test: Inhibition of human recombinant topoisomerase-2 alpha assessed as topoisomerase poison activity using circular supercoiled plasmid DNA as substrate

DNA topoisomerase 2-alpha (Homo sapiens), sequence (P11388 whole entry): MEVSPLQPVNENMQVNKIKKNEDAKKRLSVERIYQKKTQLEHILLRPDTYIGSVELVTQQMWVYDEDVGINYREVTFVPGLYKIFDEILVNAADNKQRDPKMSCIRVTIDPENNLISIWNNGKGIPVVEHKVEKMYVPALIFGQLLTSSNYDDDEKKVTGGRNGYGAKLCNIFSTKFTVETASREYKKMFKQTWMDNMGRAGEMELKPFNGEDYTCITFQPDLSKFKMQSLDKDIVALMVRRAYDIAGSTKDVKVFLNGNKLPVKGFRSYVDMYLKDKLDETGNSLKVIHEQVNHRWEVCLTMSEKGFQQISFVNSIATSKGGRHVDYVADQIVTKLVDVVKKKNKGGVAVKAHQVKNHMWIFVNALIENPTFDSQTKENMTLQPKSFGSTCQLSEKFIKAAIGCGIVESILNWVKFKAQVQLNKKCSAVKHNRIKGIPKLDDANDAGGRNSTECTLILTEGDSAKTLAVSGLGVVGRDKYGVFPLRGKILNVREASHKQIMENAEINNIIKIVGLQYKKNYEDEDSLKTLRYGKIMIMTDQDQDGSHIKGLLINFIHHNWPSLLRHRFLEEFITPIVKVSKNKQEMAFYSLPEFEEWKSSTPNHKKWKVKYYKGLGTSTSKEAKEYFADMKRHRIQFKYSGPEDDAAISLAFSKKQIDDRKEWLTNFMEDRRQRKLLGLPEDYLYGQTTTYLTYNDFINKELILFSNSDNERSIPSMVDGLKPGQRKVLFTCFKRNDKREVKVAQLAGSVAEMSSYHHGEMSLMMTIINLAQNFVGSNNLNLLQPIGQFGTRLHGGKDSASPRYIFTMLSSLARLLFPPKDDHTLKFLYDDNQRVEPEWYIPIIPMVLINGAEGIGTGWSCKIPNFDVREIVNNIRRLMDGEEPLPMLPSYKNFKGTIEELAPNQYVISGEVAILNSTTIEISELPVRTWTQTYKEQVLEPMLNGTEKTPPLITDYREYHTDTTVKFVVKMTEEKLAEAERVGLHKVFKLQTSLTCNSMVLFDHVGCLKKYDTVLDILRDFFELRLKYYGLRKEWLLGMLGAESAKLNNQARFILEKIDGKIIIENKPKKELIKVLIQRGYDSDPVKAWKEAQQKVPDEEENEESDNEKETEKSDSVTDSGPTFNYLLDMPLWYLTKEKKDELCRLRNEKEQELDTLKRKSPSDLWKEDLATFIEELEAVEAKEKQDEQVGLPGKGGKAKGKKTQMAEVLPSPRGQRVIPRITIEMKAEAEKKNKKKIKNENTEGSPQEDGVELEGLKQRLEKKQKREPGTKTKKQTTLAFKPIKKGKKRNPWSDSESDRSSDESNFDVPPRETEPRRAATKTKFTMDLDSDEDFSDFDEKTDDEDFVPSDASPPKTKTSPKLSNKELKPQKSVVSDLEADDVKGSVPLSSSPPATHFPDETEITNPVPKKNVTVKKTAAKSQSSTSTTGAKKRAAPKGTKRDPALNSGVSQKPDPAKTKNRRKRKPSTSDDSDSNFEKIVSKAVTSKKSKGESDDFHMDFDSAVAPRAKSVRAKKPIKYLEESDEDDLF

SMILES: O=C(O)c1ccc(-c2ccc(-c3ccc(O)c(O)c3)c(O)c2O)cc1
pIC50 (MDA-MB-435): < 4.00

SMILES: COC(=O)c1cc(-c2ccc(-c3ccc(O)cc3)c(OC)c2OC)ccc1O
pIC50 (MDA-MB-435): 4.35

SMILES: COC(=O)c1ccc(-c2ccc(-c3ccc(O)cc3)c(OC)c2OC)cc1O
pIC50 (MDA-MB-435): 4.68

SMILES: COc1ccc(-c2ccc(-c3ccc(OC)c(OC)c3)c(OC(C)=O)c2OC(C)=O)cc1OC
pIC50 (MDA-MB-435): < 4.00

SMILES: COc1c(-c2ccc(O)c([N+](=O)[O-])c2)ccc(-c2ccc(O)c([N+](=O)[O-])c2)c1OC
pIC50 (MDA-MB-435): 4.21

SMILES: CCOc1c(-c2ccc(OC)c(OC)c2)ccc(-c2ccc(OC)c(OC)c2)c1OCC
pIC50 (MDA-MB-435): < 4.00

SMILES: COc1ccc(-c2ccc(-c3ccc(OC)cc3)c(OC(C)=O)c2OC(C)=O)cc1
pIC50 (MDA-MB-435): 4.01

SMILES: COc1c(-c2ccc(O)cc2)ccc(-c2ccc(C(=O)O)c(O)c2)c1OC
pIC50 (MDA-MB-435): < 4.00

SMILES: Oc1ccc(-c2ccc(-c3ccc(O)c(O)c3)c(O)c2O)cc1
pIC50 (MDA-MB-435): 5.39

SMILES: COc1c(-c2ccc(O)cc2)ccc(-c2ccc(O)c(C(=O)O)c2)c1OC
pIC50 (MDA-MB-435): < 4.00

inhibition [1]: Active
inhibition [2]: Active
inhibition [3]: Active
SMILES: Oc1ccc(-c2ccc(-c3ccc(O)c(O)c3)c(O)c2O)cc1O
pIC50 (MDA-MB-435): 5.40
inhibition [4]: inactive

SMILES: O=[N+]([O-])c1cc(-c2ccc(O)c([N+](=O)[O-])c2)ccc1O
pIC50 (MDA-MB-435): < 4.00

inhibition [2]: Active
SMILES: COc1cc([C@@H]2c3cc4c(cc3[C@@H](O[C@@H]3O[C@@H]5CO[C@@H](C)O[C@H]5[C@H](O)[C@H]3O)[C@H]3COC(=O)[C@H]23)OCO4)cc(OC)c1O [ETOPOSIDE]
pIC50 (MDA-MB-435): 5.55

SMILES: COc1ccc(-c2ccc(-c3ccc(OC)c(OC)c3)c(OC)c2OC)cc1OC
pIC50 (MDA-MB-435): 4.04

inhibition [2]: Active
SMILES: COc1c(-c2ccc(O)cc2)ccc(-c2ccc(O)cc2)c1OC
pIC50 (MDA-MB-435): 4.83

SMILES: COc1ccc(-c2ccc(-c3ccc(C(=O)O)cc3)c(OC)c2OC)cc1OC
pIC50 (MDA-MB-435): < 4.00

SMILES: CCOc1c(-c2ccc(O)cc2)ccc(-c2ccc(O)cc2)c1OCC
pIC50 (MDA-MB-435): 4.38

SMILES: O=C(O)c1ccc(-c2ccc(-c3ccc(O)cc3)c(O)c2O)cc1O
pIC50 (MDA-MB-435): 4.43

SMILES: Oc1ccc(-c2ccc(-c3ccc(O)cc3)c(O)c2O)cc1
pIC50 (MDA-MB-435): < 4.00

SMILES: O=C(O)c1cc(-c2ccc(-c3ccc(O)cc3)c(O)c2O)ccc1O
pIC50 (MDA-MB-435): 4.00

SMILES: COc1ccc(-c2cccc(OC)c2OC)cc1OC
pIC50 (MDA-MB-435): 4.64
